Source: PubChem BioAssay
Sampled rows, rich in hits. Any-hit rate of the full collection: about 1.3%.
TCR-CD3 inh: inhibitors of human TCR-CD3 interaction, primary screen, biochemical, fluorescence, TAMRA-labeled TCR probe; T-cell receptor (TCR); inhibition, % at 9.4 µM; hit rate 0.37% among 360,000;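 note: recombinant mutant TCR 2C K166C tagged with TAMRA read by polarization; 0% = receptor in buffer alone and 100% = receptor with positive control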
DDE Tn6 FP inh: inhibitors of Tn6 peptide binding to fibrin DD(E), primary screen, biochemical, fluorescence polarization, human fibrin, Tn6 probe; Fibrin DD(E) TRITC-Tn6 fluorescence polarization displacement; inhibition, % at 8.3 µM; hit rate 0.21% among 370,000;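 active = inhibition above a per-campaign cutoff: mean of compounds within control limits plus 3 SD, cut at about 15% in these data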;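 note: 0% = median of all compound wells on the plate and 100% = blocking peptide control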
Target sequence (P02675 whole entry, looked up): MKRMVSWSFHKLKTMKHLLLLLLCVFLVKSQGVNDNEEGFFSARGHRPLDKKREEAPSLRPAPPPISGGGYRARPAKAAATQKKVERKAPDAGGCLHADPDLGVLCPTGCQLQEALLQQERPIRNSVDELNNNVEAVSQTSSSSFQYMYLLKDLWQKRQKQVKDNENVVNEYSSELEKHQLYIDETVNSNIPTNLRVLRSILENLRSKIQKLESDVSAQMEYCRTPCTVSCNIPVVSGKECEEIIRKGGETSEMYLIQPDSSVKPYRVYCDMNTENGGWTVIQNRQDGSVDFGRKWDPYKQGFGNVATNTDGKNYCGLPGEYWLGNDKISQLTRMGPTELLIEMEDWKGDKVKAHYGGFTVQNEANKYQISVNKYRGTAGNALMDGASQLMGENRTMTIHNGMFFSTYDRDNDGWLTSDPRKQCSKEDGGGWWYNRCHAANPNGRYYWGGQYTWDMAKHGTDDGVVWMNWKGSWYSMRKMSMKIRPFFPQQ
DDE Tn7 FP inh: inhibitors of Tn7 peptide binding to fibrin DD(E), primary screen, biochemical, fluorescence polarization, human fibrin, Tn7 probe | Fibrinogen beta chain (Homo sapiens), P02675 | FP displacement of FITC-Tn7 peptide from fibrin DD(E); 0% = median of compound wells per plate | inhibition, % at 8.3 µM | hit rate 0.13% among 370,000 | AID 720508, 2013;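 active = inhibition above the mean of compounds falling within the control limits plus 3 SD of them, cut at about 14% in these data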;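 note: 0% = plate median of compound wells and 100% = 10 µM Aha-Tn7 peptide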
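assay system = human clot-derived fibrin DD(E) complex | quantity = Fibrin-DD(E) at 2 µM final | timing = 10 min preincubation, 3 h with tracer, room temperature | signal = fluorescence polarization | measure = percent inhibition | benchmarks = high control wells with 10 µM unlabelled Aha-Tn7 peptide (full inhibition) | replicates = singlicate testing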
ABHD4 inh: ABHD4 inhibitors, primary screen, biochemical, fluorescence polarization, mouse; (Lyso)-N-acylphosphatidylethanolamine lipase (Mus musculus), Q8VD66; purified mABHD4, FP-Rh probe fluorescence polarization; inhibition, % at 8.92 µM; hit rate 0.54% among 370,000; AID 720543, 2013;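 active = inhibition exceeding the mean over every tested compound plus 3 SD, cut at about 30% in these data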;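 note: 0% = plate median of compound wells and 100% = S159A mutant with DMSO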
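assay system = mABHD4 protein | compound dosing = single nominal dose of 8.92 µM, 0.89% DMSO final | read-out basis = percent inhibition of probe binding, normalized to plate controls | schedule = Enzyme–compound pre-incubation 45 min, then probe 60 min, both 25 °C | detection = fluorescence polarization, excitation 525 nm, emission 598 nm, BODIPY TMR filters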
HTRA1 inhibitor: HTRA1 serine protease inhibitors, primary screen, biochemical, fluorescence polarization, HTS. Q92743. recombinant HTRA1, FP-rhodamine activity-based probe. inhibition, % at 5.96 µM. hit rate 0.5% among 340,000. AID 504803, 2011; in the data active = inhibition above about 36%;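 note: 0% = enzyme with DMSO and 100% = wells lacking enzyme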
HTRA1 conf: HTRA1 protease inhibitors, retest, confirmation, biochemical, fluorescence polarization; shares compounds with HTRA1 inhibitor; recombinant HTRA1, FP-rhodamine activity-based probe; inhibition, % at 5.96 µM; hit rate 66% among 1,600;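 active = mean inhibition over three repeats above a set limit taken from the earlier primary screen, cut at about 37% in these data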;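 note: 0% = HTRA1 with DMSO and 100% = wells lacking HTRA1; inhibitors block probe binding so polarization drops and inhibition rises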
BSA probe FL: compounds interfering with TAMRA-BSA probe, counter-screen for TCR-CD3 interaction inhibitor project, biochemical, fluorescence, TAMRA-labeled BSA. shares compounds with TCR-CD3 inh. TAMRA-labeled BSA probe fluorescence counterscreen. inhibition, % at 9.4 µM. hit rate 10% among 1,200. AID 652035, 2013; in the data active = inhibition above about 23%;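 note: 0% = buffer low control and 100% = reference high control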
TCR-CD3 conf: TCR-CD3 interaction inhibitors, retest, confirmation, biochemical, fluorescence, TAMRA-labeled TCR probe; shares compounds with TCR-CD3 inh; TAMRA-labeled TCR probe fluorescence binding assay; inhibition, % at 9.4 µM; hit rate 48% among 1,200
mABHD4 conf: ABHD4 inhibitors, retest, confirmation, biochemical, fluorescence polarization, mouse | purified mABHD4, FP-Rh probe fluorescence polarization | shares compounds with ABHD4 inh | inhibition, % at 8.92 µM | hit rate 55% among 1,800 | AID 720658, 2013;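 active = mean inhibition across replicates above the hit cutoff set in the primary screen, cut at about 30% in these data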;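 note: 0% = wild-type ABHD4 with DMSO and 100% = catalytically dead S159A mutant with DMSO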
* marks the source's active call; other numbers are inactive results; ! = not confirmed by another sample. Cut-off read from the data, not from the text of the source, unless noted: active = inhibition above about 19%; inactive = the rest.

How did Cc1cccc(C)c1N=Nc1c(C)cc(O)cc1C do in these assays?
TCR-CD3 inh: 3; DDE Tn6 FP inh: 3; DDE Tn7 FP inh: -12; ABHD4 inh: 32*; HTRA1 inhibitor: 47*; HTRA1 conf: 50*; mABHD4 conf: 39*

How did N#C/C(=C\c1ccc(O)c(O)c1)C(=O)Nc1ccccc1 do in these assays?
TCR-CD3 inh: 12; DDE Tn6 FP inh: 4; DDE Tn7 FP inh: 0; ABHD4 inh: 73*; HTRA1 inhibitor: 68*; HTRA1 conf: 177*; mABHD4 conf: 43*

Results for CCCOC(=O)Nc1ccc(S(=O)(=O)Nc2ncccn2)cc1 ?
TCR-CD3 inh: -6; DDE Tn6 FP inh: -5; DDE Tn7 FP inh: 5; ABHD4 inh: 1; HTRA1 inhibitor: 9

How did C[C@@H]1CN(c2ccc(N3CCN(C(=O)OC(C)(C)C)C[C@H]3C)cc2C#N)C[C@H](C)O1 do in these assays?
TCR-CD3 inh: -7; DDE Tn6 FP inh: 2; DDE Tn7 FP inh: 3; ABHD4 inh: -5

What do the screens show for `O=C1C(NS(=O)(=O)c2ccccc2)=C(N2CCN(c3ccc(F)cc3)CC2)C(=O)c2ccccc21`?
TCR-CD3 inh: -6; DDE Tn6 FP inh: 5; DDE Tn7 FP inh: 5; ABHD4 inh: 53*; HTRA1 inhibitor: 48*; HTRA1 conf: 63*; mABHD4 conf: 63*

How did Oc1ccc(/C=N/Nc2ccc(Cl)nn2)c(O)c1O do in these assays?
TCR-CD3 inh: 56*; DDE Tn6 FP inh: -5; DDE Tn7 FP inh: 2; ABHD4 inh: 40*; HTRA1 inhibitor: 57*; HTRA1 conf: 41*; BSA probe FL: -20; TCR-CD3 conf: 55*; mABHD4 conf: 81*

What do the screens show for `COc1ccc(CCNC(=O)C2CC(c3ccc([N+](=O)[O-])cc3)=NO2)cc1` (stereo unspecified)?
TCR-CD3 inh: -3; DDE Tn6 FP inh: -3; DDE Tn7 FP inh: 6; ABHD4 inh: 7; HTRA1 inhibitor: -3

What do the screens show for `CCCCN1C(=O)N(c2ccc(Cl)cc2)C(C)(O)CC1(C)C` (stereo unspecified)?
TCR-CD3 inh: 4; DDE Tn6 FP inh: 8; DDE Tn7 FP inh: -1; ABHD4 inh: 1; HTRA1 inhibitor: -3

Results for COc1ccc(C2=NCC(CSc3nnc(-c4ccc5c(c4)OCO5)o3)S2)cc1 (stereo unspecified) ?
TCR-CD3 inh: 1; DDE Tn6 FP inh: -6; DDE Tn7 FP inh: -1; ABHD4 inh: -2; HTRA1 inhibitor: -13

How did Cc1cc(C(=O)N/N=C/c2ccc(O)c(O)c2O)c(C)n1-c1ccccc1 do in these assays?
TCR-CD3 inh: 30*; DDE Tn6 FP inh: 1; DDE Tn7 FP inh: -3; ABHD4 inh: 61*; HTRA1 inhibitor: 67*; HTRA1 conf: 67*; BSA probe FL: -18; TCR-CD3 conf: 29*; mABHD4 conf: 47*

What do the screens show for `CCCCNC(=O)c1ccc2nc(-c3ccco3)c(-c3ccco3)nc2c1`?
TCR-CD3 inh: 23*; DDE Tn6 FP inh: -13; DDE Tn7 FP inh: -6; ABHD4 inh: 60*; HTRA1 inhibitor: 53*; HTRA1 conf: 39*; BSA probe FL: -9; TCR-CD3 conf: 16; mABHD4 conf: 52*

Results for C=C1c2cccc(O)c2C(=O)C2C(=O)[C@]3(O)C(=O)C(C(N)=O)C(=O)[C@@H](N(C)C)[C@@H]3[C@@H](O)[C@H]12 (stereo partly specified) ?
TCR-CD3 inh: 28*; DDE Tn6 FP inh: -10; DDE Tn7 FP inh: -1; ABHD4 inh: 85*; HTRA1 inhibitor: 46*; HTRA1 conf: 38*; BSA probe FL: -4; TCR-CD3 conf: 14; mABHD4 conf: 17

How did O=C1c2c(O)ccc(O)c2C(=O)c2c(NCCNCCO)ccc(NCCNCCO)c21 do in these assays?
TCR-CD3 inh: -7; DDE Tn6 FP inh: -4; DDE Tn7 FP inh: 4; ABHD4 inh: 33*!; HTRA1 inhibitor: 72*; HTRA1 conf: 59*; mABHD4 conf: 37*

Results for O=c1cc(-c2ccc(O)cc2)oc2c(O)c(O)c(O)c(O)c12 ?
TCR-CD3 inh: 23*; DDE Tn6 FP inh: -4; DDE Tn7 FP inh: -4; ABHD4 inh: 36*; HTRA1 inhibitor: 52*; HTRA1 conf: 59*; BSA probe FL: 0; TCR-CD3 conf: 38*; mABHD4 conf: 17

How did Cc1ccc(S(=O)(=O)N(C)C)cc1NC(=O)COC(=O)C1(c2ccccc2)CC1 do in these assays?
TCR-CD3 inh: 5; DDE Tn6 FP inh: 5; DDE Tn7 FP inh: 1; ABHD4 inh: -12; HTRA1 inhibitor: -1

How did O=C(NCc1ccccc1)c1ccc2nc(-c3ccco3)c(-c3ccco3)nc2c1 do in these assays?
TCR-CD3 inh: 22*; DDE Tn6 FP inh: -6; DDE Tn7 FP inh: -5; ABHD4 inh: 54*; HTRA1 inhibitor: 63*; HTRA1 conf: 22; BSA probe FL: -10; TCR-CD3 conf: 24*; mABHD4 conf: 38*

What do the screens show for `COC(=O)c1ccccc1NCc1cc(=O)oc2cc(O)c(O)cc12`?
TCR-CD3 inh: 15; DDE Tn6 FP inh: 1; DDE Tn7 FP inh: 4; ABHD4 inh: 40*; HTRA1 inhibitor: 65*; HTRA1 conf: 46*; mABHD4 conf: 31*

What do the screens show for `Cc1ccccc1OCc1nc2ccccc2c(=O)n1/N=C/c1c[nH]c2ccccc12`?
TCR-CD3 inh: 0; DDE Tn6 FP inh: -3; DDE Tn7 FP inh: 0; ABHD4 inh: -5; HTRA1 inhibitor: -4

What do the screens show for `Cc1cccc(/N=C/c2c(O)ccc3oc4c(c23)CCCC4)n1`?
HTRA1 inhibitor: 11

What do the screens show for `O=C(Nc1ccc(S(=O)(=O)Nc2nccs2)cc1)C1CC(=O)N(c2ccc(Cl)cc2)C1` (stereo unspecified)?
TCR-CD3 inh: 7; DDE Tn6 FP inh: 4; DDE Tn7 FP inh: 2; ABHD4 inh: -6; HTRA1 inhibitor: -3
